High-throughput results: PubChem BioAssay, several laboratories
SENP1 FRET inh – inhibitors of human SENP1 SUMO protease catalytic domain | Q9P0U3 | recombinant SENP1 catalytic domain, CyPet-SUMO1-YPet FRET cleavage | inhibition, % at 10 µM | hit rate 0.21% among 360,000;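 active = inhibition at least 30% at 10 µM, raw YFP signal under a set limit, fluorescence ratio 0.5 to 1.5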;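 note: 0% = enzyme with DMSO and 100% = no enzyme wells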
Target sequence (Q9P0U3 419-644 limits assumed): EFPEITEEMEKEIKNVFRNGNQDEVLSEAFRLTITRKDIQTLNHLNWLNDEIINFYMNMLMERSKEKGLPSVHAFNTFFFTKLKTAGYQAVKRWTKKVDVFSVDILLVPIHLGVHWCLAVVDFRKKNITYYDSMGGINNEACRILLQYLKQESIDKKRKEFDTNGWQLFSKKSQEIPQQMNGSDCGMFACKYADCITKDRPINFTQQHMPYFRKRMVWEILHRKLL
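Assay system: hSENP1 catalytic domain, recombinant. Amount: SENP1 enzyme, 20 pM final. Schedule: 50 min reaction, RT, dark. Technique: FRET, CFP and YFP emission. Control set: no-enzyme wells low, DMSO-plus-enzyme wells high control.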
NadD inh – inhibitors of Staphylococcus aureus NadD; purified NadD enzyme, colorimetric absorbance read-out; inhibition, % at 20 µM; hit rate 0.78% among 360,000; in the data active = inhibition above about 26%
UCH37 inh – blocks the human deubiquitinase UCH37. AID 588478. Q9Y5K5. inhibition, % (no concentration beside the values). hit rate 0.33% among 330,000. purified proteasome/UCH37, Ub-AMC cleavage fluorescence;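 active = mean inhibition over replicate wells above about 20%, limit read from the data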;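 note: 0% = compound-free wells with enzyme and 100% = wells lacking proteasome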
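Material: human UCH37 enzyme supplied as purified proteasome complex. Measure: % inhibition of Ub-AMC cleavage fluorescence. Medium: pH 7.4 Tris-HCl (50 mM) with ovalbumin, ATP-MgCl2, DTT. Times: 30 min preincubation with enzyme, 25 min cleavage at room temperature. Detection: AMC fluorescence intensity at 355/460 nm.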
ATG4B inh – inhibitors of human ATG4B cysteine protease | ATG4B cleavage of LC3-PLA2, NBD-HPC fluorescence, 1 h | inhibition, % at 8.33 µM | Q9Y4P1 | hit rate 0.51% among 340,000; in the data active = inhibition above about 40%
Target sequence (Q9Y4P1 whole entry, looked up): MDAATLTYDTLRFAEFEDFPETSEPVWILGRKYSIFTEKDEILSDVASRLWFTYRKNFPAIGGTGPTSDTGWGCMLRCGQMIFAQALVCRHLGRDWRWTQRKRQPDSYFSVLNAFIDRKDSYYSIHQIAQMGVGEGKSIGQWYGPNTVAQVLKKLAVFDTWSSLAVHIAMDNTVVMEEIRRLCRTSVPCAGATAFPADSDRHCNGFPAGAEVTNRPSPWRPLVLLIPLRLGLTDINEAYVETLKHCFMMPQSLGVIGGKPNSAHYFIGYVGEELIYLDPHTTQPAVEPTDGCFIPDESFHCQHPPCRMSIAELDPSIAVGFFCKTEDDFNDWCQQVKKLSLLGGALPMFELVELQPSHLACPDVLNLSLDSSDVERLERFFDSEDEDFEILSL
GRIN3A LBD mod – NR3A (human) ligand-binding domain modulation; hit rate 2.5% among 340,000; AID 1259313; Tm shift relative to glycine control, % at 25 µM; NR3A LBD differential scanning fluorimetry, Tm shift; 0% = protein alone, 100% = glycine-bound protein;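 active = melting temperature shift of at least 10% of the positive control shift, at one fixed dose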
* hit, by the source's call. Only some compounds are listed: those with a hit (about 3.6% of all), similar ones and a draw of the others.

For O=C(NC1CCCC1)c1cc2nc(-c3ccccc3)cc(-c3ccccc3)n2n1 the results were SENP1 FRET inh -70, NadD inh -4, UCH37 inh -196, ATG4B inh -8 and GRIN3A LBD mod 2.
Screening CC(=O)N(/N=C1\Sc2ccccc2C1=O)c1cccc(C)c1 returned SENP1 FRET inh -13, NadD inh 1, ATG4B inh -2 and GRIN3A LBD mod -8.
`O=C(Nc1ccc([N+](=O)[O-])cc1)c1ccccc1F` gave SENP1 FRET inh 1, NadD inh 1, UCH37 inh 3, ATG4B inh 3 and GRIN3A LBD mod -1.
`O=C(NN=Cc1c(Cl)cccc1Cl)c1ccccc1F` gave UCH37 inh 4.
Screening O=C(Nc1cccc(S(=O)(=O)NC2=NCCC2)c1)c1cn(-c2ccccc2)nc1-c1ccc(F)cc1 returned SENP1 FRET inh 2, NadD inh -14, UCH37 inh 6, ATG4B inh -10 and GRIN3A LBD mod 12*.
For O=C(/C=C/c1ccc(O)cc1)c1ccc(NC2=C(N3CCCCC3)C(=O)c3ccccc3C2=O)cc1 the results were SENP1 FRET inh -28, NadD inh 23, UCH37 inh 22*, ATG4B inh 6 and GRIN3A LBD mod -1.
`O=C(NN=Cc1ccncc1)c1ccc(COc2cccc3cccnc23)cc1` gave UCH37 inh 0.
For O=C(OCC(=O)N1CCN(c2ccccc2)CC1)c1ccc2ccccc2n1 the results were SENP1 FRET inh 1, NadD inh -5, UCH37 inh -1, ATG4B inh -7 and GRIN3A LBD mod 14*.
CC(=NNC(=O)c1c(Br)c(C)nn1C)c1ccc(NC(=O)c2ccoc2C)cc1 was read as UCH37 inh -55.
`COc1ccc(OC)c(NC(=O)c2ccc3c(=O)n(CCc4ccccc4)c(=S)[nH]c3c2)c1` gave SENP1 FRET inh 2, NadD inh 26, UCH37 inh 3, ATG4B inh -4 and GRIN3A LBD mod 15*.
Screening CCOC(=O)c1c(NC(=O)C2Cc3ccccc3C(=O)O2)sc2c1CCCC2 (stereo not drawn) returned SENP1 FRET inh 0, NadD inh 2, UCH37 inh -12, ATG4B inh 3 and GRIN3A LBD mod -1.
`O=C(Nc1ccc(Cl)cc1)Nc1ccc(-c2cnco2)cc1` gave SENP1 FRET inh 0, NadD inh -7, UCH37 inh 1, ATG4B inh -15 and GRIN3A LBD mod 37*.
`CNC(=O)Cn1c(C)cc(=O)c2cccc(C)c21` gave SENP1 FRET inh 3, NadD inh -3, UCH37 inh 3, ATG4B inh -3 and GRIN3A LBD mod -1.
For CC(=O)Nc1ccc(C#Cc2ccc(NC(C)=O)cc2)cc1 the results were SENP1 FRET inh 0, NadD inh 1, UCH37 inh -2, ATG4B inh 2 and GRIN3A LBD mod 29*.
Screening CCC(=O)Nc1ccc(C(C)=NNC(=O)c2c(Br)c(C)nn2C)cc1 returned UCH37 inh 3.
O=C(C1CCCN(Cc2cccs2)C1)N1CCCCCC1 (stereo not drawn) was read as SENP1 FRET inh -1, NadD inh -2, UCH37 inh 5, ATG4B inh 7 and GRIN3A LBD mod 11*.
Screening N#C/C(=C\c1ccc(Cl)c([N+](=O)[O-])c1)c1ccccn1 returned SENP1 FRET inh 1, NadD inh 0, UCH37 inh 4, ATG4B inh 11 and GRIN3A LBD mod -1.
On1onc2c3cc(-c4ccccc4)nc3ccc21 was read as SENP1 FRET inh 4, NadD inh -11, UCH37 inh 6, ATG4B inh 11 and GRIN3A LBD mod 37*.
`Cc1cc(O)c2c(c1O)C(=O)[C@]13C(=C2O)C(=O)[C@@H]2[C@@H](O)[C@H]1[C@@H]1[C@H](O)[C@H]3C(=O)C3=C(O)c4c(O)cc(C)c(O)c4C(=O)[C@]312` gave SENP1 FRET inh -85, NadD inh 32*, UCH37 inh 21*, ATG4B inh 7 and GRIN3A LBD mod -3.
Screening CC(Cn1cnc([N+](=O)[O-])n1)=NNC(=O)c1ccccc1O returned UCH37 inh 3.
For O=C(NN=Cc1cc(Br)cc(Br)c1O)c1ccncc1 the results were UCH37 inh -1.
For CC(=NNC(=O)c1cccc(S(=O)(=O)N2CCOCC2)c1)c1ccc(OC(F)F)cc1 the results were UCH37 inh 0.
`O=c1c2cc(N3CCOCC3)ccc2[nH]c(=S)n1Cc1cccc(Cl)c1` gave SENP1 FRET inh -64, NadD inh 8, UCH37 inh -1, ATG4B inh 2 and GRIN3A LBD mod 31*.
For Cc1cccc(NN=C2COC(C)(C)CC2=O)c1 the results were UCH37 inh 8.
CC(CCc1ccc2c(c1)OCO2)=N/N=C1/NC(=O)CC(C(=O)Nc2ccccc2)S1 (stereo not drawn) was read as UCH37 inh 7.
For CCC1=Nc2cc(C(=O)NCc3ccco3)ccc2Sc2ccc(C)cc21 the results were SENP1 FRET inh -3, NadD inh 5, UCH37 inh 3, ATG4B inh 51* and GRIN3A LBD mod -11.
COc1ccc(NC(=S)Nc2ccc(N)c([N+](=O)[O-])c2)cc1 was read as SENP1 FRET inh 0, NadD inh 1, UCH37 inh 4, ATG4B inh -10 and GRIN3A LBD mod 12*.
For Nc1c(C(=O)O)sc2nc(-c3ccccc3)cc(-c3ccccc3)c12 the results were SENP1 FRET inh -37, NadD inh 25, UCH37 inh -1, ATG4B inh 7 and GRIN3A LBD mod -4.
`Cc1cc(C)n(Cc2ccc(C(=O)O)cc2)n1` gave SENP1 FRET inh 0, NadD inh -2, UCH37 inh -3, ATG4B inh 1 and GRIN3A LBD mod 0.
For CC(=O)c1ccc(NC(=O)/C=C/c2ccc(C)cc2)cc1 the results were SENP1 FRET inh 2, NadD inh -5, UCH37 inh 5, ATG4B inh -6 and GRIN3A LBD mod 20*.
Screening COc1ccc(NC(=O)CC(C)C)c([N+](=O)[O-])c1 returned SENP1 FRET inh 2, NadD inh 0, UCH37 inh 4, ATG4B inh 4 and GRIN3A LBD mod -4.
Screening Cc1cc(C)cc(N=Cc2[nH]c3ccc(Br)c(Cl)c3c2O)c1 returned SENP1 FRET inh 7, NadD inh 1, UCH37 inh 11, ATG4B inh 10 and GRIN3A LBD mod 18*.
O=C(NN=Cc1cccnc1)c1cc(C2CC2)nc2ccccc12 was read as UCH37 inh 4.
For CC(=O)OC[C@]12CC[C@H]3[C@@](C)(CC[C@H]4C(C)(C)CCC[C@]34C)[C@@H]1CC(C1=CC(=O)OC1O)O2 (stereo partly drawn) the results were SENP1 FRET inh 1 and NadD inh 32*.
CC(=O)c1cccc(NC(=O)/C=C/c2ccc(S(=O)(=O)N3CCOCC3)cc2)c1 was read as SENP1 FRET inh 4, NadD inh 2, UCH37 inh 5, ATG4B inh -13 and GRIN3A LBD mod 5.
Screening CCOc1cccc(C(=O)Nc2cccc(C(C)=O)c2)c1 returned SENP1 FRET inh 1, NadD inh -1, UCH37 inh 0, ATG4B inh -12 and GRIN3A LBD mod -43.
`Cc1ccc(C(C)C)cc1NC(=O)Nc1ccc([N+](=O)[O-])cc1` gave SENP1 FRET inh 4, NadD inh -8, ATG4B inh 6 and GRIN3A LBD mod 25*.
